High-throughput results (PubChem BioAssay)
Apaf1 activ: activators of human Apaf-1 apoptosome; Apaf-1 apoptosome caspase-3 activation, DEVD-Rh110 fluorescence; active compounds read low; activity change, negative = activation, % at 20 µM; 330,000 tested, 0.31% active; O14727;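 active = activity change at or below -40% at 20 µM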
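Schedule: 30 min preincubation, 50 min reaction, room temperature / System: biochemical Apaf-1 apoptosome reconstitution / Medium: 20 mM HEPES pH 7.5 with CHAPS, BSA / Evaluation: Caspase-3 cleavage activity downstream of Apaf-1 activation / Detection: Caspase-3-released Rh110 fluorescence, 540 nm emission, 480 nm excitation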
Rh110 act interf: counter-screen for Apaf-1 activators: fluorescence interference; shares compounds with Apaf1 activ; Rh110 fluorescence interference, quenched caspase reaction, Ex480/Em540; fluorescence interference (activity change), % at 20 µM, hits read low; 980 tested, under 10 active;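 active = mean activity change at or below -40% when tested at 20 µM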
Apaf-1 act conf: confirmation of human Apaf-1 activators. 980 tested, 5% active. activity change, negative = activation, % at 20 µM. reconstituted apoptosome caspase-3 activity, DEVD-Rh110 fluorescence; active compounds read low. shares compounds with Apaf1 activ;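 active = mean activity change at or below -40%, meaning activation of 40% or more, at 20 µM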
* hit, by the source's call. Only a sample is shown.

For Cc1ccc2nc(/C(C#N)=C\c3ccc(N4CCOCC4)o3)[nH]c2c1 the results were Apaf1 activ 44.
For COc1ccc(C)cc1NC(=O)CN1C(=O)C2CC=CCC2C1=O (stereo not drawn) the results were Apaf1 activ -315*, Rh110 act interf 1 and Apaf-1 act conf 9.
Screening Cc1cccc(C)c1N1CCN(c2n[nH]c(N)n2)CC1 returned Apaf1 activ -60*, Rh110 act interf 3 and Apaf-1 act conf 19.
`O=C(NNc1cc(N2CCOCC2)nc(N2CCOCC2)n1)c1ccc([N+](=O)[O-])cc1` gave Apaf1 activ 97.
For COc1ccc(C(=O)NCCc2nnc3ccc(SCC(=O)NCCc4ccc(OC)c(OC)c4)nn23)cc1 the results were Apaf1 activ -410*, Rh110 act interf -4 and Apaf-1 act conf 9.
`O=C1C=C(Nc2ccc(F)cc2)c2ccccc2C1=O` gave Apaf1 activ 87.
`COc1ccccc1C(=O)Nc1ccc(Oc2nnc(-c3ccc(C)cc3)c3ccccc23)cc1` gave Apaf1 activ 40.
For O=C(Cn1nc(-c2ccccc2Cl)ccc1=O)Nc1ccccc1-c1ccccc1 the results were Apaf1 activ 56.
Screening CN(C)C=Nc1ccc2nc3c(cc2c1)[nH]c1ccccc13 returned Apaf1 activ 46.
`C[C@@H]1[C@H]2[C@@H]3CC[C@@H](C3)[C@H]2CN[C@H]1c1cn(Cc2ccccc2)c2ccccc12` gave Apaf1 activ 62.
Screening c1ccc(-c2sc3ccccc3c2-c2ccc(OCCN3CCCCC3)cc2)cc1 returned Apaf1 activ 52.
Screening CN(Cc1ccc(F)cc1)Cc1nc(CCc2ccccc2)no1 returned Apaf1 activ -143*, Rh110 act interf 1 and Apaf-1 act conf 10.
Screening COC(=O)CCC(=O)OC1(C)C(=O)C=C2C=C(C3CC3)N(Cc3ccccc3)C=C2C1=O (stereo not drawn) returned Apaf1 activ 42.
Screening COC(=O)c1[nH]c(=O)c2ccccc2c1O returned Apaf1 activ 91.
Screening O=C(c1cccc(S(=O)(=O)N2CCN(c3ccc(F)cc3)CC2)c1)N1CCCCCCC1 returned Apaf1 activ 42.
Cc1cc2cc(CNC(=O)c3ccc(S(=O)(=O)N(C)C)cc3)ccc2n1C was read as Apaf1 activ 45.
Screening CCC(C)c1ccc(NC(=O)C2CCN(c3ncccn3)CC2)cc1 (stereo not drawn) returned Apaf1 activ -122*, Rh110 act interf 11 and Apaf-1 act conf 16.
For NC(=O)/C(=C/c1ccc2c(c1)OCO2)NC(=O)c1ccco1 the results were Apaf1 activ -44*, Rh110 act interf 1 and Apaf-1 act conf 1.
`COC(=O)CCC(=O)OC1(C)C(=O)C=C2C=C(C3CC3)N(CCN3CCOCC3)C=C2C1=O` (stereo not drawn) gave Apaf1 activ 46.
CCCCN(C)C1=CC2=CC(=C(C#N)C#N)CCC2CC1 (stereo not drawn) was read as Apaf1 activ -76*, Rh110 act interf -659* and Apaf-1 act conf -40.
Screening CCCCN(C(=O)c1cccc(S(=O)(=O)N2CCOCC2)c1)c1c(N)n(CCC)c(=O)[nH]c1=O returned Apaf1 activ -84*, Rh110 act interf 0 and Apaf-1 act conf 5.
For C#CCOCCOCCOCCNc1nc(N2CCN(C(=O)[C@H](Cc3ccc(O)cc3)n3cc([C@@H](N)C(C)CC)nn3)CC2)nc(N2CCN(C(=O)[C@H](Cc3cc4ccccc4[nH]3)n3cc([C@@H](N)Cc4ccc(O)cc4)nn3)CC2)n1 (stereo partly drawn) the results were Apaf1 activ 56.
For CCOC(=O)N1CCN(C2=C(NS(=O)(=O)c3ccc(NC(C)=O)cc3)C(=O)c3ccccc3C2=O)CC1 the results were Apaf1 activ 83.
COc1cccc(Cn2cnc3c(NS(=O)(=O)c4ccc(Cl)cc4Cl)c(C)c(C)cc32)c1 was read as Apaf1 activ -66*, Rh110 act interf 10 and Apaf-1 act conf 25.
Screening COc1ccc2nc(NC(=O)c3sc4nc(C)cc(C)c4c3N)sc2c1 returned Apaf1 activ -41*, Rh110 act interf -3 and Apaf-1 act conf 10.
`C#CCOCCOCCOCCNc1nc(N2CCN(C(=O)[C@H]([C@@H](C)CC)n3cc([C@@H](N)CC(C)C)nn3)CC2)nc(N2CCN(C(=O)[C@H](Cc3cc4ccccc4[nH]3)n3cc([C@@H](N)Cc4ccc(O)cc4)nn3)CC2)n1` gave Apaf1 activ 56.
For CC[C@@H](C)[C@H](CNC)NC[C@@H](Cc1cccc2ccccc12)NCCc1cccc(C(F)(F)F)c1 the results were Apaf1 activ 70.
`c1ccc(C[C@H]2CN=C(Nc3ccccc3)N2CCCC2CCCCC2)cc1` gave Apaf1 activ 47.
`Cc1ccccc1NC(=O)CSc1nnc(NC(=O)c2ccco2)s1` gave Apaf1 activ -66*, Rh110 act interf -4 and Apaf-1 act conf 4.
`COc1cccc2c1[C@@H]1CN(CCCCn3c(=O)[nH]c4c(sc5ncc(-c6ccccc6)nc54)c3=O)C[C@@H]1CO2` gave Apaf1 activ 48.
